From ChEMBL document CHEMBL1124588, “Synthesis and evaluation of N,N-di-n-propyltetrahydrobenz[f]indol-7-amine and related congeners as dopaminergic agonists” (J Med Chem, 1989) come the findings set out here.

The target of test [1] is D(2) dopamine receptor (Rattus norvegicus) (UniProt P61169). Description: Dopamine D2 agonistic activity (2 mg/kg) as plasma prolactin level in reserpinized rats. It is filed as functional, organism-based. In outline: (§1)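 Male Sprague-Dawley rats were given reserpine 15 mg/kg ip as an aqueous suspension 18 h before dosing. Compound in 10% ethanol was given ip; controls received saline. Rats were killed 1 h later and blood was allowed to clot. Serum prolactin was measured by NIAMD radioimmunoassay as ng NIAMD-prolactin-PR-1/mL and expressed as percent change versus control.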

Test [2] shares this target. Description: Dopamine D2 agonistic activity (2 mg/kg) as percent change in prolactin level in reserpinized rats. It is filed as functional, organism-based. Put shortly:
as §1

The target is the same in test [3]. Conditions: Plasma.

D(2) dopamine receptor (Rattus norvegicus), sequence (P61169 whole entry): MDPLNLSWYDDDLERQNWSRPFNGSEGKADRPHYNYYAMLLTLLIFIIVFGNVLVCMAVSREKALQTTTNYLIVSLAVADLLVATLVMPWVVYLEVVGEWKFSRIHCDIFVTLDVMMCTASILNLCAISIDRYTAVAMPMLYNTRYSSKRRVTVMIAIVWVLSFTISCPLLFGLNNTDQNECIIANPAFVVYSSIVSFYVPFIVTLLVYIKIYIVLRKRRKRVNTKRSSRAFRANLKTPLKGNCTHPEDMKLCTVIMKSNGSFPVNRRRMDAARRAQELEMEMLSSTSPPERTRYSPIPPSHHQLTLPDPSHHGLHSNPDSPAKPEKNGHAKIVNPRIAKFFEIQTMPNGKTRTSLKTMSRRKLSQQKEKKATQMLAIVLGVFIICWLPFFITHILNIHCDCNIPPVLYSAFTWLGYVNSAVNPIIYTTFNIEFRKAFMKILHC

`CCCN(CCC)CCc1cccc(NS(C)(=O)=O)c1` displayed a PRL in test [1] of 12.6 ng/mL. Further, the Change in test [2] was -76%.

`CCCN(CCC)C1CCc2ccc(NS(C)(=O)=O)cc2C1` (configuration not stated): in test [1], the PRL was determined as 28.3 ng/mL. In test [2], the Change is -41%.

Compound `CCCN(CCC)CCc1ccc2cc[nH]c2c1` came in with a PRL in test [1] of 51.2 ng/mL. Moreover, the Change in test [2] worked out at 0%.

With `CCCN(CCC)C1CCc2cc3cc[nH]c3cc2C1` (configuration not stated), in test [1], the PRL came to 30.6 ng/mL. Besides, the Change in test [2] was -37%.

Regarding `CCCN(CCC)CCc1cccc(NC(=O)C(F)(F)F)c1`, the PRL in test [1] came to 36.8 ng/mL. For the same compound, the Change in test [2] is -21%.

`CCCN(CCC)C1CCc2ccc3[nH]ccc3c2C1` (configuration not stated) came in with a PRL in test [3] of 3.8 ng/mL.

For the compound `CCCN(CCC)C1CCc2ccc(NC(C)=O)cc2C1` (configuration not stated), in test [1], the PRL was determined as 38.9 ng/mL. For the same compound, the Change in test [2] is -19%.

`CCCN(CCC)CCc1cccc2[nH]ccc12` displayed a PRL in test [1] of 5 ng/mL. Further, the Change in test [2] was -69%.

In turn, `CCCN(CCC)CCc1cccc(NC(C)=O)c1` yielded a PRL in test [1] of 36.9 ng/mL. Also, in test [2], the Change was -19%.
